Screening data from PubChem BioAssay.
An excerpt weighted towards active compounds, which were near 1.9% of everything screened.
NPY-Y2 antag: NPY-Y2 receptor antagonists, primary screen, cell-based; Neuropeptide Y receptor type 2 (Homo sapiens), P49146; NPY-Y2 expressing cells, antagonist mode; inhibition, % at 2.7 µM; actives 0.99% (n = 140,000); AID 793, 2007
Target sequence (P49146 whole entry, looked up): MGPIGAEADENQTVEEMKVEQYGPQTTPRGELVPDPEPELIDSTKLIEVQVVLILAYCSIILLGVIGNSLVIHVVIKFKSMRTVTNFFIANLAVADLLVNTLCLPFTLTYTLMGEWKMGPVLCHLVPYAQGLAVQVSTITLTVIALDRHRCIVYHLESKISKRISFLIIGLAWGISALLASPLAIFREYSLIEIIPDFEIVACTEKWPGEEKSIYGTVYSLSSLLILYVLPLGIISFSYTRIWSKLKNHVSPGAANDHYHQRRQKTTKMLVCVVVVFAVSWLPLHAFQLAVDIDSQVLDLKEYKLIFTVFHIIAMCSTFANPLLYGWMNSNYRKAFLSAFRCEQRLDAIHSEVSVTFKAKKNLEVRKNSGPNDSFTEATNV
NPY-Y2 PAM-ag: NPY-Y2 potentiators or agonists, primary screen, cell-based; Neuropeptide Y receptor type 2 (Homo sapiens), P49146; cells expressing NPY-Y2, potentiator/agonist read-out; activation, % at 3.6 µM; actives 0.45% (n = 220,000); AID 1359, 2008; in the data active = activation above about 27%;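 also: cells stimulated with NPY near EC25 plus isoproterenol at EC100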
NPY Y1 blocker: NPY-Y1 receptor antagonists, primary screen, cell-based. Neuropeptide Y receptor type 1 (Homo sapiens), P25929. HEK293-CNG Y1 cells, membrane potential fluorescence; NPY at EC95, then isoproterenol. inhibition, % at 3.6 µM. actives 1% (n = 200,000);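 active = inhibition above the campaign mean inhibition of all tested compounds plus 3 SD, cut at about 20% in these data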
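Material: HEK293 Y1/CNG channel cell line; also added: NPY (25 nM), isoproterenol (1 µM), Ro 20-1724 (25 µM); doses: one concentration, 3.6 µM, in 0.4% DMSO; schedule: compound incubation 1 h at room temperature, readout 45 min post-stimulation; technique: membrane potential fluorescence; measure: fluorescence ratio normalized to % inhibition between controls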
NPY-Y1 PAM-ag: NPY-Y1 receptor potentiators or agonists, primary screen, cell-based. actives 0.37% (n = 220,000). AID 1304, 2008. NPY-Y1 expressing cells, potentiator/agonist activation. activation, % at 3.6 µM. Neuropeptide Y receptor type 1 (Homo sapiens), P25929; in the data active = activation above about 33%, passing the limit was not always enough;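 also: cells stimulated with NPY at EC10 then isoproterenol at EC100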
NPY-Y1 ant conf: NPY-Y1 receptor antagonists, retest of hits, confirmation, HEK293-CNG cells, membrane potential fluorescence, triplicate; cAMP; NPY challenge against isoproterenol-raised cAMP; inhibition, % at 3.6 µM; AID 1254, 2008; shares compounds with NPY Y1 blocker; actives 21% (n = 1,200); in the data active = inhibition above about 20%
NPY-Y2 antag ct: NPY-Y2 receptor antagonists, selectivity check, confirmation, counter-screen for NPY-Y1 antagonist project, HEK293-CNG cells, membrane potential fluorescence, triplicate; shares compounds with NPY Y1 blocker; antagonism; cells given NPY, then isoproterenol; inhibition, % at 3.6 µM; actives 28% (n = 1,200)
Numbers stand for hits; - = inactive; . = no result shown. Rule as the data show it, unless noted: active = inhibition above about 17%; inactive = the rest.

SMILES	NPY-Y2 antag	NPY-Y2 PAM-ag	NPY Y1 blocker	NPY-Y1 PAM-ag	NPY-Y1 ant conf	NPY-Y2 antag ct
Cc1c(NC(=O)Cc2ccccc2)cccc1C(=O)NN1C(=O)c2ccccc2C1=O	-	-	-	-	.	.
Cc1ccc(C)c(C(=O)CN2C3=NCCCN3c3ccccc32)c1	-	-	26	-	-	-
O=C(NC1CCCC1)C(c1ccccc1F)N(C(=O)Cc1cccs1)c1ccc2c(c1)OCCO2 (stereo not given)	-	-	20	-	-	-
COc1ccc(CC(=O)Nc2ccc(N3CCOCC3)cc2)cc1S(=O)(=O)N1CCOCC1	.	-	.	-	.	.
CSc1ccc(-c2nc3cnccn3c2Nc2ccc3c(c2)OCO3)cc1	-	-	27.6	-	-	-
CC(C)CC(C(=O)NC1CCCC1)N(Cc1cccs1)C(=O)c1snc(C(N)=O)c1N (stereo not given)	-	-	20.8	-	-	-
COc1ccc(OC)c(NC(=O)c2ccc(-c3cccs3)cc2)c1	.	-	22.4	-	-	-
Cc1cc(N/C(=N/S(=O)(=O)c2cc(F)ccc2F)c2ccccc2)n(-c2ccccc2)n1	.	-	-	-	.	.
CCc1ccc(S(=O)(=O)c2n[nH]n3c2nc(=O)c2ccccc23)cc1	-	-	24	-	-	-
CCOC(=O)c1sc(-c2ccc(Cl)cc2Cl)nc1O	.	-	.	-	.	.
Cc1cc(C)nc(N/N=C/c2cn[nH]c2-c2ccc(F)cc2)n1	.	-	.	-	.	.
O=C(CSc1ncn[nH]1)Nc1ccc(S(=O)(=O)Nc2ncccn2)cc1	.	-	-	-	.	.
COc1ccc(CN2C(=O)c3ccccc3C2C(=O)NC2CCCCCC2)c(OC)c1 (stereo not given)	.	-	24	-	-	-
Oc1ccccc1CNCCCNCc1ccccc1O	-	-	30	-	-	-
O=C(NNS(=O)(=O)c1ccc2ccccc2c1)c1cc(-c2ccccn2)nc2ccccc12	-	-	-	-	.	.
COC(=O)c1c(NC(=O)C2CCCCC2C(=O)O)sc2c1CCCCC2 (stereo not given)	.	-	89.2	-	-	-
Cc1cccc(-c2noc(-c3ccccc3C(=O)NCC3CCCO3)n2)c1 (stereo not given)	-	-	-	-	.	.
CCOC(=O)c1c(NC(=O)CSc2nnc(C)s2)sc2c1CCC(CC)C2 (stereo not given)	-	-	34	-	-	18
N#Cc1nc(-c2ccc(Cl)cc2)oc1NCc1ccco1	-	-	-	-	.	.
CC(=O)N1CCN(c2nc(CC(C)C)c3c(c2C#N)CCC3)CC1	-	-	-	-	.	.
Cc1ccc(S(=O)(=O)n2nnc3ccccc32)c(C)c1C	.	-	-	-	.	.
CNNC(=S)Nc1cccc(C(F)(F)F)c1	.	-	.	-	.	.
O=C(NCc1ccc2c(c1)OCO2)c1cc(-c2ccccc2)on1	-	-	-	-	.	.
O=c1cnn([C@@H]2O[C@H](CO)[C@@H](O)[C@H]2O)c(=O)[nH]1	-	-	70	-	-	-
Cc1ccc2nc(N3CC(=O)Nc4ccccc43)nc(-c3ccccc3)c2c1	-	-	-	-	.	.
SMILES	NPY-Y2 antag	NPY-Y2 PAM-ag	NPY Y1 blocker	NPY-Y1 PAM-ag	NPY-Y1 ant conf	NPY-Y2 antag ct
Cc1cc2c(=O)n(Cc3ccco3)c(SCC(=O)N3CCCc4ccccc43)nc2s1	-	-	22.2	-	-	-
CCC(C)(C(=O)NC1CCCC1)N(Cc1cccs1)C(=O)c1ccccn1 (stereo not given)	.	-	-	-	.	.
COC(=O)C1=C(C(=O)OC)SC(=C2C(=S)C(C)(C)N(C(=O)CC(C)C)c3ccccc32)S1	-	-	-	-	.	.
COC(=O)c1ccc(OCC2c3cc(OC)c(OC)cc3CCN2C(=O)c2ccco2)cc1 (stereo not given)	-	-	22	-	-	18
Cc1ccc(S(=O)(=O)Nc2ccccn2)cc1[N+](=O)[O-]	.	-	-	-	.	.
COC(=O)[C@@]1(Cc2ccc(F)cc2)[C@H]2c3cc(C(=O)N4CCCC4)n(Cc4ccc(C(F)(F)F)nc4)c3C[C@H]2CN1C(=O)c1ccccc1	-	-	28	-	28	-
COc1ccc(/C=C2\SC(=S)N(CC3CCCO3)C2=O)cc1 (stereo not given)	.	-	.	-	.	.
CCN(CC)CCN(C(=O)Cn1nnc(-c2ccc(C)o2)n1)C(C(=O)NC(C)(C)C)c1cccs1 (stereo not given)	.	-	45	-	21	34
COc1cc(/C=N/NC(=O)c2cccnc2)ccc1OC(=O)c1ccc2c(c1)OCO2	-	-	-	-	.	.
COc1cccc(OCc2nc3ncc(Br)cc3[nH]2)c1	-	-	24	-	-	-
CCC/C=C(\CCC)C(NS(=O)(=O)c1cccc2cccnc12)c1ccc(C(=O)OC)cc1 (stereo not given)	-	-	-	-	.	.
COc1ccccc1N1CCN(C(=O)C2c3ccccc3Oc3ccccc32)CC1	-	-	23	-	-	-
O=C(c1cccc(C(F)(F)F)c1)C1CCCN(Cc2cccn2-c2ccccn2)C1 (stereo not given)	.	-	58.5	-	33.8	38.2
Cc1ccc2nc(NC(=O)CNS(=O)(=O)c3ccc(Br)s3)sc2c1	-	-	20	-	-	-
COc1ccc(C(=O)n2c(-c3ccco3)nc3ccccc32)cc1	-	-	23	-	-	-
COC(=O)C(C)N(C(=O)c1ccc(Cl)cc1)c1c(C)cccc1C (stereo not given)	-	-	-	-	.	.
COc1cc(OC)cc(C(=O)N/N=C/c2ccc(OC)c(COc3ccc(F)cc3)c2)c1	-	-	60.6	-	-	31.1
COc1ccccc1CNC(=O)CSc1nc2ccccc2c(=O)n1CCCN1CCOCC1	.	-	-	-	.	.
O=C(Nc1ccc(C(=O)NC2CCCCC2)cc1)c1cccnc1	.	-	-	-	.	.
O=C(c1ccco1)N1CCN(C(c2ccc(Cl)cc2)c2nnnn2Cc2ccccc2)CC1 (stereo not given)	-	-	21	-	-	-
CC(C)N1C(=O)C(Cc2nc3ccccc3c(=O)n2-c2ccccc2)c2ccccc21 (stereo not given)	-	-	22	-	-	18
COc1cc(NC(=O)c2cnn3c(C(F)F)cc(C4CC4)nc23)c(OC)cc1Cl	.	-	-	-	.	.
CCOC(=O)C(=CNc1cc(C)nn1-c1ccc(Cl)cc1)C(=O)OCC	-	-	23.7	-	20.8	-
Cc1nc2nc(SCC(=O)O)nn2c(C)c1Cc1ccccc1Cl	.	-	23.0	-	-	-
COc1ccc(CN(C)CC(=O)c2c(N)n(Cc3ccccc3)c(=O)n(C)c2=O)c(OC)c1	-	-	24.0	-	-	-
COC(=O)CNC(=O)Cn1nc(C)c([N+](=O)[O-])c1C	.	-	-	-	.	.
